What all share (assay type): functional, cell-based
Test [1] deals with A-375. In words: Cytotoxicity against human A375 cells after 48 hrs by MTT assay. The following applies: A-375, 48 h. In short, it runs like this: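 A375 melanoma cells grown in RPMI complete medium with 10% FBS, 2 mM L-glutamine, penicillin/streptomycin. Seeded 20 × 10^3 cells/well, adhered overnight, then exposed 48 h to serial dilutions from 10−10 to 10−4 M (from 10−2 M DMSO stock) in triplicate. MTT 1 mg/mL added for 3 h, formazan dissolved in 2-propanol/HCl, absorbance 540 nm; IC50 from sigmoidal dose–response fit.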
(Tetrazolium dyes change colour on reduction, which living cells bring about.)

Test [2] deals with SW480. Briefly: Cytotoxicity against human SW480 cells after 48 hrs by MTT assay. As to conditions: SW480, 48 h. In short, it runs like this:
(§1)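 Colon lines HCT116 and SW480 kept in DMEM with 10% FBS, 2 mM L-glutamine, penicillin/streptomycin. 20 × 10^3 cells/well seeded, overnight adhesion, then 48 h treatment at 10−10 to 10−4 M, serially diluted in medium from 10−2 M DMSO stock; triplicates. Viability by MTT (3 h), formazan in 2-propanol/HCl read at 540 nm; IC50 by sigmoidal curve fitting.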

The test system of test [3] is HCT-116. Briefly: Cytotoxicity against human HCT116 cells after 48 hrs by MTT assay. The following applies: HCT-116, 48 h. In short, it runs like this: as §1

The structures appear in SMILES notation.

What is called IC50 is the concentration needed to halve the response being measured. A low value points to inhibition by little substance.

For the compound `CC(C)=CC(=O)NCCc1c2c3c(ccnc3c3ncsc13)-c1ccccc1N2`, the IC50 was determined as 11.8 µM in test [1], 8.02 µM in test [2] and 14.4 µM in test [3].
The matching figures for `CC(C)=CC(=O)NCCc1c2c(c3nccc4c3c1Nc1ccccc1-4)NC(=O)CS2`: > 10 µM, 9.99 µM and 19 µM.
The matching figures for `C/C=C(\C)C(=O)Nc1cc2cc(O)c3nccc4c5ccccc5n1c2c34`: > 10 µM, > 10 µM and 18.9 µM.
The matching figures for `CC(C)=CC(=O)Nc1cc2cc(O)c3nccc4c5ccccc5n1c2c34`: 6 µM, 8.48 µM and 4.32 µM.
Take `C/C=C(\C)C(=O)NCCc1c2c3c(ccnc3c3ncsc13)-c1ccccc1N2`: the IC50 was > 10 µM in test [1], 3.3 µM in test [2] and > 10 µM in test [3].
As for `C/C=C(\C)C(=O)NCCc1c2c(c3nccc4c3c1Nc1ccccc1-4)NC(=O)CS2`, the IC50 in test [1], in test [2] and in test [3] was > 10 µM each time.
`O=C1c2cccnc2-c2nccc3c2c1nc1ccccc13` [ASCIDIDEMIN]: the IC50 in test [1] was 0.38 µM; in test [2], 0.1 µM; in test [3], 0.25 µM.

(Values after ChEMBL document CHEMBL2417391, “Additional cytotoxic pyridoacridine alkaloids from the ascidian Cystodytes violatinctus and biogenetic considerations” (J Nat Prod, 2013).)
